mHtt clearance = compounds clearing mutant huntingtin protein; actives 0.42% (n = 47,000); inhibition, % at 1.5 µM; HeLa Exon1htt(103Q)mCFP, aggregate imaging; zero = plate's median compound well;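 active means inhibition of aggregate fluorescence above about 70%, also judged a hit by eye on the cell image, limit read from the data, passing the limit was not always enough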;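 further: cells exposed to compound for three days before fixation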
M1 agonist = M1 muscarinic receptor agonism; CHO-M1 cells, Fluo-4 calcium fluorescence, agonist mode; hits give high values; B-score at 10 µM; actives 3% (n = 64,000); AID 626;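 active means fluorescence rise, raw or as B-score row- and column-corrected plate score, outside the 99.7% band of its plate's samples, either direction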
SF-1 act = activators of human nuclear receptor SF-1; CHO-K1 Gal4-SF-1 LBD luciferase reporter; % increase over DMSO SF-1-specific signal; activation, % at 10 µM; actives 1.9% (n = 65,000);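 active means activation above the mean activation of all tested compounds plus 3 SD, cut at about 50% in these data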
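Material: Gal4–SF-1 LBD one-hybrid luciferase reporter in CHO-K1 cells | Amount: 4,000 cells per well | Compound dosing: 10 µM single point, 1% DMSO | Schedule: 20 h compound treatment, 37 °C | Measured by: SteadyLite luciferase luminescence | Evaluation: Percent activation versus DMSO | Control set: DMSO-treated SF-1-transfected cells as negative, DMSO-treated mock-transfected cells lacking SF-1 as background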
M1 antag = M1 muscarinic receptor (rat) antagonism; CHO-M1 cells, Fluo-4 calcium, ACh EC80 antagonist mode; hits give low values; P08482; B-score at 10 µM; actives 3.4% (n = 64,000);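 active means calcium fluorescence response, raw or row-and-column corrected B-score, differing from the plate sample mean either way at a set confidence level, mostly lower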
RORA act = activators of human nuclear receptor RORA; CHO-K1 Gal4-RORA LBD luciferase reporter, luminescence; percent increase over mock-subtracted basal signal; actives 1.5% (n = 65,000); activation, % at 10 µM; P35398;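 active means activation above the mean of all tested compounds plus 3 SD, cut at about 49% in these data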;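 further: 0% = DMSO-treated RORA cells and 100% = added signal equal to DMSO minus mock-transfected cells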
D1 mod = allosteric modulators of human D1 dopamine receptor; HEK293 D1, CRE-luciferase, dopamine EC30 potentiation; actives deviate in either direction; B-score at 10 µM; actives 5.9% (n = 58,000); AID 641;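 active means luminescence count or its row- and column-corrected plate score outside the 99.7% band of the plate's sample wells, on either side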
Target sequence (P21728 whole entry, looked up): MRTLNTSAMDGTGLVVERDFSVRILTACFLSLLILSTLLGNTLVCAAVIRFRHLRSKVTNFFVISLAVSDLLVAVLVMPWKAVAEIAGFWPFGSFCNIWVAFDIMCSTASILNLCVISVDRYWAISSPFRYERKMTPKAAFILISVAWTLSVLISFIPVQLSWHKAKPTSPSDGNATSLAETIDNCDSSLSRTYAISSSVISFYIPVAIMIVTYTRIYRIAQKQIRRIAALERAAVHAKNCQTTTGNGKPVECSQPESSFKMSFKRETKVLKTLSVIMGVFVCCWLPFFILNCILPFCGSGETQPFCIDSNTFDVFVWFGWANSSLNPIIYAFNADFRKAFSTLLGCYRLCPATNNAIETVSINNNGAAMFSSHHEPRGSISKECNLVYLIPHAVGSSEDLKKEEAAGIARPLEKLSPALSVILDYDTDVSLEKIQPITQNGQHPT
Numbers without * were called inactive; ? = inconclusive; . = no result shown. Hits are enriched below; roughly 11% of the tested compounds scored in any of these assays.

SMILES	mHtt clearance	M1 agonist	SF-1 act	M1 antag	RORA act	D1 mod
CN1CCN(Cc2nc(N)nc(Nc3ccc4c(c3)OCCO4)n2)CC1	-14	0.29	13	1.3*	-5	0.02
CCOC(=O)c1cc2c(=O)n3cccc(C)c3nc2n(Cc2ccco2)c1=NC(=O)c1ccccc1	13	.	.	.	.	.
CCOC(=O)c1sc(Nc2nc3c(OC)cccc3s2)nc1C	.	0.18	64*	-0.003	11	-0.61
CC(=O)Nc1cccc(NC(=O)c2cc3ccccc3o2)c1	-17	3.9	87*	-0.27	33	.
O=C(NC(NC(=S)Nc1cccc(Cl)c1)C(Cl)(Cl)Cl)OCc1ccccc1 (centres undefined)	-26	.	.	.	.	.
CCSc1nc(-c2ccccc2)c(C#N)c(=O)[nH]1	-4	-0.047	-1	-0.27	-16	-1.2
Cc1ccc(-n2nc(C)c(C3C(C#N)=C(N)OC4=C3C(=O)CC(C)(C)C4)c2Cl)cc1 (centres undefined)	.	0.084	57*	0.71	30	1
O=C(c1cc2ccccc2o1)N1CCN=C1SCc1cccc(F)c1	-11	0.16	-5	0.83	-5	-0.95
CCOC(=O)C1CCN(C(=O)C2CCCCC2)CC1	-30	-0.23	-1	-0.076	-14	-0.039
COc1cccc(NC(=O)Cn2nnc(C(=O)Nc3ccccc3)c2N)c1	?	0.058	7	0.15	21	-1
CCOCc1nnc(NC(=O)c2cccs2)s1	18	0.95	24	2.1*	3	-0.22
Cc1ccc2c(CC(=O)NCc3ccc4c(c3)OCO4)coc2c1	.	-0.51	0	0.3	-28	-0.3
CCn1c(SCC(=O)NC(C)(C)C)nnc1-c1ccccn1	-72	.	.	.	.	.
CCCn1c(CN2CCN(c3cccc(Cl)c3)CC2)nc2c1c(=O)n(C)c(=O)n2C	.	11*	-19	-2.5*	-2	-2.8
Cc1ccc2cc3cc(C(=O)N4CCCCC4C)oc3nc2c1 (centres undefined)	30	4.5	65*	-1.4	27	0.81
N#CCSc1nc2sc3c(c2c(=O)n1C1CCCCC1)CCCC3	38	0.11	-4	0.19	-5	.
Cc1cc(NC(=O)c2cccs2)n(-c2ccccc2)n1	9	.	.	.	.	.
COC(=O)Cn1c(CCS(=O)(=O)c2ccc(C)cc2)nc2ccccc21	-56	0.33	-1	-0.034	-4	-0.19
CC(=O)C1=C(O)C(=O)N(Cc2ccco2)C1c1ccc(F)cc1 (centres undefined)	.	-0.14	-7	-0.12	-9	-2.8*
COc1ccc(NC(=O)c2cc3ccccc3o2)cc1	.	.	54*	.	53*	-1.1
CC1CCN(CC(O)COc2cccc(F)c2)CC1 (centres undefined)	.	0.017	3	-0.69	13	-2.3
O=c1c2ccccc2nnn1CSc1nnc(COc2ccc(Cl)cc2)n1Cc1ccco1	?	-1.4	56*	-1.1	-11	0.28
Cc1cc2nc(NC3=NCN(CCN4CCOCC4)CN3)nc(C)c2cc1C	.	0.64	-3	-5.7*	18	-0.026
Nc1nc(N2CCN(C/C=C/c3ccccc3)CC2)nc2ccccc12	-34	-1.2	-6	-1.8	-19	-2.6
Cc1ccc(-n2cnc3scc(-c4cccs4)c3c2=O)cc1	52	.	.	.	.	.
SMILES	mHtt clearance	M1 agonist	SF-1 act	M1 antag	RORA act	D1 mod
COc1ccc(OC)c(S(=O)(=O)Nc2ccc(O)c(Sc3ncn[nH]3)c2)c1	86*	-1.1	-13	-0.55	-21	-0.15
CCOC(=O)C1CCN(c2nc(C)nc3c2oc2ccccc23)CC1	.	0.9	2	-0.98	1	.
O=C(NCCOc1ccccc1)c1ccc2c(c1)OCO2	.	0.00083	-59	-0.21	-63	-7.5*
c1ccc2c(c1)OCC(c1nn3c(Cn4nnc5ccccc54)nnc3s1)O2 (centres undefined)	22	-3.2*	-2	-0.25	-6	0.32
COc1cccc(NC(=O)NCCCN2CCN(c3ccc(F)cc3)CC2)c1	33	0.36	-3	-0.15	-16	-5.1*
CCOC(=O)N1CCC(NC(=O)CCc2c(C)nc3nc(C)nn3c2C)CC1	.	-0.27	6	-0.056	-10	.
COc1ccc(NC2=Nc3ccccc3CC2)cc1	.	0.13	58*	-3.1	63*	-3.8
CCCn1c(=O)c2ccccc2n2c(SCC(=O)c3ccccc3)nnc12	-17	2.3	-6	2.5*	4	0.017
CC(NC(=O)c1cc2c(=O)n(C)c3ccccc3c2n1C)c1ccc2c(c1)OCCO2 (centres undefined)	.	4.4*	22	-0.59	4	-4.6*
CN(C)CCNC(=O)c1cc2ccccc2oc1=O	74*	1.6	7	-0.026	10	.
O=C(Cc1ccccc1)NCC(=O)N1CCCCCC1	16	.	.	.	.	.
O=C(Nc1nc2c(s1)CCCC2)Oc1ccccc1	-66	0.26	0	0.4	-14	1.4
CCOC(=O)c1sc2nc(-c3ccco3)c3c(c2c1N)CC(C)(C)OC3	.	-1.4	2	0.08	-29	4*
Cc1cc(C)cc(OC(=O)N2CCOCC2)c1	-18	0.3	4	0.15	-15	-0.96
COc1ccc(-c2ccc(-c3noc(-c4ccc(OC)c(OC)c4)n3)c(OC)n2)cc1	.	-0.3	-15	0.0094	-7	-0.26
COc1ccccc1CN(Cc1cc2cc(C)cc(C)c2[nH]c1=O)Cc1nnnn1CC1CCCO1 (centres undefined)	-28	0.73	49	0.32	54*	3.5
OC(CN1CCN(c2ccccn2)CC1)Cn1c2ccccc2c2ccccc21 (centres undefined)	5	-0.046	10	0.34	24	-2.7*
O=C(CNc1ccccc1)Nc1ccc(F)cc1	.	-0.012	61*	-0.36	3	.
CCOc1ccc(N2CC(C(=O)OC)CC2=O)cc1 (centres undefined)	-38	0.0091	-2	0.074	7	0.034
C1CN(CC23CC4CC(CC(C4)C2)C3)CCO1	24	.	.	.	.	.
Cc1cccc(OCCn2c(=O)n(C)c3ccccc32)c1	.	-0.032	81*	-0.02	67*	.
Cc1cc(C)n(C(=O)CSc2nnc(SCC(=O)n3nc(C)cc3C)s2)n1	30	-0.19	-10	-0.25	15	-0.38
Cc1ccc(-c2noc(CSc3nc(N)cc(N)n3)n2)cc1	1	.	61*	.	58*	-0.036
CCCSc1nnc(NC(=O)Nc2ccccc2)s1	.	-0.078	53*	-0.69	37	.
COc1ccc2nc(NCCO)[nH]c2c1	.	0.16	-1	0.13	9	0.8
O=C(CC1Sc2ncnn2C1=O)Nc1ccccc1 (centres undefined)	-46	.	.	.	.	.

Bioassay records (PubChem)
